Measurements taken from ChEMBL document CHEMBL1124671, “Carboxyalkyl dipeptides with atrial natriuretic factor potentiating and antihypertensive activity” (J Med Chem, 1989).
Calls of active or inactive are those of the source. The calls are words filed in the database; no cut-off is given here.

Legend:
[1] = biological target: T1, Angiotensin-converting enzyme (Rattus norvegicus, UniProt P47820); test: Compound was evaluated for the ability to inhibit Angiotensin I converting enzyme in rat
T1 sequence (P47820 whole entry): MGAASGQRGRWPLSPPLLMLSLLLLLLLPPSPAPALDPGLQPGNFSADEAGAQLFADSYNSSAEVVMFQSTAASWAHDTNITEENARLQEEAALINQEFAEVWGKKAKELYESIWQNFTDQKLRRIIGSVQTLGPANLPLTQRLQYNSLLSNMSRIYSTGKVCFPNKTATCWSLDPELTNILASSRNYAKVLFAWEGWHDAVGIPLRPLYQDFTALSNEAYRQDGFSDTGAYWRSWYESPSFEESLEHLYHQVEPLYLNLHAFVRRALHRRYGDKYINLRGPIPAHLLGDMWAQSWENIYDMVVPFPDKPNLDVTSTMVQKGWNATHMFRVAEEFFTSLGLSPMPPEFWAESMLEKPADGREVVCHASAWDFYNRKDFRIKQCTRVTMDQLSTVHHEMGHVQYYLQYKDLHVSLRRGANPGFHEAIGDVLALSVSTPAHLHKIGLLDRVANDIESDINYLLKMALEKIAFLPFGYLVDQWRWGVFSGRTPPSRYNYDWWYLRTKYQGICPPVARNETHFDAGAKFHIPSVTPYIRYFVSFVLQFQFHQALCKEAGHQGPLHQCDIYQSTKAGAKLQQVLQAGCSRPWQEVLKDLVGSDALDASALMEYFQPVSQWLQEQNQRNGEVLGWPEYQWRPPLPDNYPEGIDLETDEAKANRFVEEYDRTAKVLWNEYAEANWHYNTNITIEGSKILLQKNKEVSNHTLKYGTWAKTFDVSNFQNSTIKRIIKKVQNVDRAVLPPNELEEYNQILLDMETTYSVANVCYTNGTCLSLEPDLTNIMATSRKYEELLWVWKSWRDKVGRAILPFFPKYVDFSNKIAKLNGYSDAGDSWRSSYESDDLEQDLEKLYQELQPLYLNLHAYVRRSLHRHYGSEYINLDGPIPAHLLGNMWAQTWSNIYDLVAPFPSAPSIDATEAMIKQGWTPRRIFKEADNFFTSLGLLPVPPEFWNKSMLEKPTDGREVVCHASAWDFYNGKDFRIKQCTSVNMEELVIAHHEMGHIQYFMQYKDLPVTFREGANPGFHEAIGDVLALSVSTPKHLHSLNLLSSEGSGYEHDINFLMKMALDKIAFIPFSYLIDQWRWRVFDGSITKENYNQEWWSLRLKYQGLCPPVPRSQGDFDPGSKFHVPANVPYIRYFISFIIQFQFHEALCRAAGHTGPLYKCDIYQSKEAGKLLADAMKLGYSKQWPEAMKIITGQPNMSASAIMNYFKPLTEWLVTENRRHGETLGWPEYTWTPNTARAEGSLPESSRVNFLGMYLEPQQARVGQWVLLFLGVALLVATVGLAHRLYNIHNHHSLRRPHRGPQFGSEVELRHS

[2] = biological target: T2, Natriuretic peptides A (Rattus norvegicus) (UniProt P01161); test: Compound was administered subcutaneously to spontaneously hypertensive rats (SHR) and evaluated for the ability to potentiate atrial natriuretic factor (ANF)
T2 sequence (whole entry): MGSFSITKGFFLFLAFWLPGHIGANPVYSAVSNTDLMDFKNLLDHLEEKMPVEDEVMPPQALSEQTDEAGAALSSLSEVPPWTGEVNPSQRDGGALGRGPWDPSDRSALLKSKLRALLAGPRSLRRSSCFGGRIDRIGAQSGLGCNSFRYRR
Procedure, shortened: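 Conscious SHR given 30 mg/kg s.c. 30 min before an i.v. challenge of 30 μg/kg ANF 103–125; mean arterial pressure followed, with vehicle-treated controls. Value is the maximum increase in hypotensive response to ANF over the control group.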

Neprilysin = biological target: T3, Neprilysin (Oryctolagus cuniculus, UniProt P08049); test: Compound was evaluated for the ability to inhibit neutral endopeptidase purified from rabbit kidney
T3 sequence (P08049 whole entry): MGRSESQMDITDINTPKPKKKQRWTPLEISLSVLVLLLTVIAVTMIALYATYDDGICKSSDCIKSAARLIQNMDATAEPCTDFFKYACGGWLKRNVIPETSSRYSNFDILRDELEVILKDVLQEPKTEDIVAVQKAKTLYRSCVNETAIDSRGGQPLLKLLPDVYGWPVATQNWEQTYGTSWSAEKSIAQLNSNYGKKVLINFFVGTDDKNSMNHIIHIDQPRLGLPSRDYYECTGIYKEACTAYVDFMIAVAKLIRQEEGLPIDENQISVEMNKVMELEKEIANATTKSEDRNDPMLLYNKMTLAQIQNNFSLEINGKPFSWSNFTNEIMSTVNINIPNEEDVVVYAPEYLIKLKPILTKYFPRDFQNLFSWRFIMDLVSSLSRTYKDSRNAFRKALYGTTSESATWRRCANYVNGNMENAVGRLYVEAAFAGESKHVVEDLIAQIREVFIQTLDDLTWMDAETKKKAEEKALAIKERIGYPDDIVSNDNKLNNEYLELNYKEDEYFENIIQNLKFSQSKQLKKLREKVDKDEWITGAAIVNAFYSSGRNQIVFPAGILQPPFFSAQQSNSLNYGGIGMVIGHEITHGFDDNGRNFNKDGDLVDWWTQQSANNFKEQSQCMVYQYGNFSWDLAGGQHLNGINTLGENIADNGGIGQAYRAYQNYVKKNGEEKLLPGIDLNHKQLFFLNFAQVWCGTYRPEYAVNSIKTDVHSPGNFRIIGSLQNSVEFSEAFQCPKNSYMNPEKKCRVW
Procedure, shortened: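 Enzyme: purified rabbit kidney neutral endopeptidase (NEP).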

[3] = biological target: T2, Natriuretic peptides A (Rattus norvegicus); conditions: Cardiac atrium

IC50 [1]	IC50 (Neprilysin)	SMILES	Delta blood pressure [2]	Delta blood pressure [3]
> 1000 nM	16 nM	O=C(O)CCNC(=O)[C@H](Cc1ccccc1)N[C@@H](CCc1ccccc1)C(=O)O	17 mmHg	–
320 nM	393 nM	O=C(O)[C@H](CO)NC(=O)[C@H](Cc1ccccc1)N[C@@H](CCc1ccccc1)C(=O)O	–	inactive
> 1000 nM	15 nM	O=C(O)[C@H](CCc1ccccc1)N[C@@H](Cc1ccccc1)C(=O)NC[C@H](O)C(=O)O (stereo in doubt; 6e) [listing 1 of 2 here]	–	–
640 nM	21 nM	O=C(O)[C@H](O)CNC(=O)[C@H](Cc1ccccc1)N[C@@H](CCc1ccccc1)C(=O)O	28 mmHg	–
> 1000 nM	11 nM	O=C(O)[C@H](CCc1ccccc1)N[C@@H](Cc1ccccc1)C(=O)NC[C@H](O)C(=O)O (stereo in doubt; 6d) [listing 1 of 2 here]	–	–
–	–	O=C(O)[C@H](CCc1ccccc1)N[C@@H](Cc1ccccc1)C(=O)NC[C@H](O)C(=O)O (stereo in doubt; 6e) [listing 2 of 2 here]	35 mmHg	–
–	–	O=C(O)[C@H](CCc1ccccc1)N[C@@H](Cc1ccccc1)C(=O)NC[C@H](O)C(=O)O (stereo in doubt; 6d) [listing 2 of 2 here]	25 mmHg	–
> 1000 nM	11 nM	O=C(O)[C@H](Cc1ccccc1)N[C@@H](Cc1ccccc1)C(=O)NC[C@H](O)C(=O)O	17 mmHg	–
> 1000 nM	20 nM	O=C(O)CCNC(=O)[C@H](Cc1ccccc1)N[C@@H](Cc1ccccc1)C(=O)O	20 mmHg	–
